Reference: ChEMBL document CHEMBL3596093, “Synthesis and antimicrobial evaluation of 5-aryl-1,2,4-triazole-3-thione derivatives containing a rhodanine moiety” (2015)

Tests used:
Escherichia coli [1] = experiment: Antibacterial activity against Escherichia coli CCARM 1356 after 24 hrs by two-fold serial dilution method; format: functional; details: CCARM 1356, 24 h
Method in brief: (§1)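 Strains grown to mid-log phase in Mueller-Hinton broth, then diluted 1000-fold in the same broth to about 10^5 CFU/mL. Compounds were made up as DMSO stocks and two-fold serially diluted from a final top concentration of 64 µg/mL. Incubation was 37 °C for 24 h. Growth was read as absorbance at 630 nm on a microplate reader. MIC assays were run in triplicate.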

Staphylococcus aureus [2] = experiment: Antibacterial activity against Staphylococcus aureus RN4220 after 24 hrs by two-fold serial dilution method; format: functional; details: RN4220, 24 h
Method in brief: (§2)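 Broth microdilution MIC. Bacteria grown to mid-log phase in Mueller-Hinton broth, diluted 1000-fold, about 10^5 CFU/mL. Compounds from DMSO stocks, two-fold serial dilution from a final 64 µg/mL. Incubation at 37 °C for 24 h. Growth read as absorbance at 630 nm on a microplate reader. Run in triplicate.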

Staphylococcus aureus [3] = experiment: Antibacterial activity against Staphylococcus aureus KCTC 503 after 24 hrs by two-fold serial dilution method; format: functional; details: KCTC 503, 24 h; method in brief: as §1
Streptococcus mutans [4] = experiment: Antibacterial activity against Streptococcus mutans 3065 after 24 hrs by two-fold serial dilution method; format: functional; details: Streptococcus mutans, 3065, 24 h; method in brief: as §1
Staphylococcus aureus [5] = experiment: Antibacterial activity against quinolone-resistant Staphylococcus aureus CCARM 3519 after 24 hrs by two-fold serial dilution method; format: functional; details: CCARM 3519, 24 h; method in brief: as §2
Candida albicans = experiment: Antifungal activity against Candida albicans 7535 after 24 hrs by two-fold serial dilution method; format: functional; details: Candida albicans, 7535, 24 h
Staphylococcus aureus [6] = experiment: Antibacterial activity against methicillin-resistant Staphylococcus aureus CCARM 3167 after 24 hrs by two-fold serial dilution method; format: functional; details: CCARM 3167, 24 h; method in brief: as §2
Pseudomonas aeruginosa [7] = experiment: Antibacterial activity against Pseudomonas aeruginosa 2004 after 24 hrs by two-fold serial dilution method; format: functional; details: Pseudomonas aeruginosa, 2004, 24 h; method in brief: as §1
Staphylococcus aureus [8] = experiment: Antibacterial activity against Staphylococcus aureus KCTC 209 after 24 hrs by two-fold serial dilution method; format: functional; details: KCTC 209, 24 h; method in brief: as §1
Pseudomonas aeruginosa [9] = experiment: Antibacterial activity against Pseudomonas aeruginosa 2742 after 24 hrs by two-fold serial dilution method; format: functional; details: Pseudomonas aeruginosa, 2742, 24 h; method in brief: as §1
Staphylococcus aureus [10] = experiment: Antibacterial activity against methicillin-resistant Staphylococcus aureus CCARM 3506 after 24 hrs by two-fold serial dilution method; format: functional; details: CCARM 3506, 24 h; method in brief: as §2
Escherichia coli [11] = experiment: Antibacterial activity against Escherichia coli KCTC 1924 after 24 hrs by two-fold serial dilution method; format: functional; details: KCTC 1924, 24 h; method in brief: as §1
Staphylococcus aureus [12] = experiment: Antibacterial activity against quinolone-resistant Staphylococcus aureus CCARM 3505 after 24 hrs by two-fold serial dilution method; format: functional; details: CCARM 3505, 24 h; method in brief: as §2
Salmonella typhimurium = experiment: Antibacterial activity against Salmonella typhimurium 2421 after 24 hrs by two-fold serial dilution method; format: functional, Salmonella enterica subsp. enterica serovar Typhimurium; details: Salmonella enterica, 2421, 24 h; method in brief: as §1
Staphylococcus aureus [13] = experiment: Bactericidal activity against Staphylococcus aureus KCTC 503 after 24 hrs by agar plate method; format: functional; details: KCTC 503, 24 h
Method in brief: (§3)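 5 µL from each well without visible growth plated on fresh Mueller-Hinton agar, then 37 °C for a further 24 h. MBC is the lowest concentration giving no visible colonies. Run in triplicate.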

Staphylococcus aureus [14] = experiment: Bactericidal activity against quinolone-resistant Staphylococcus aureus CCARM 3505 after 24 hrs by agar plate method; format: functional; details: CCARM 3505, 24 h; method in brief: as §3
Staphylococcus aureus [15] = experiment: Bactericidal activity against quinolone-resistant Staphylococcus aureus CCARM 3519 after 24 hrs by agar plate method; format: functional; details: CCARM 3519, 24 h; method in brief: as §3
Escherichia coli [16] = experiment: Bactericidal activity against Escherichia coli KCTC 1924 after 24 hrs by agar plate method; format: functional; details: KCTC 1924, 24 h
Method in brief: (§4)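 Samples of 5 µL from MIC wells with no visible growth were plated onto fresh Mueller-Hinton agar and incubated a further 24 h at 37 °C. MBC is the lowest concentration giving no visible colony growth on the agar. Assays were run in triplicate.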

Staphylococcus aureus [17] = experiment: Bactericidal activity against methicillin-resistant Staphylococcus aureus CCARM 3167 after 24 hrs by agar plate method; format: functional; details: CCARM 3167, 24 h; method in brief: as §3
Staphylococcus aureus [18] = experiment: Ratio of MBC to MIC for Staphylococcus aureus KCTC 503; format: functional
Method in brief: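 The ratio divides MBC by MIC for the same strain. MIC comes from two-fold broth microdilution in Mueller-Hinton broth (about 10^5 CFU/mL, 37 °C, 24 h, absorbance at 630 nm). MBC comes from subculturing 5 µL from clear wells onto Mueller-Hinton agar for another 24 h at 37 °C, taken as the lowest concentration with no colonies.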

Streptococcus mutans [19] = experiment: Bactericidal activity against Streptococcus mutans 3065 after 24 hrs by agar plate method; format: functional; details: Streptococcus mutans, 3065, 24 h; method in brief: as §4
Staphylococcus aureus [20] = experiment: Bactericidal activity against Staphylococcus aureus RN4220 after 24 hrs by agar plate method; format: functional; details: RN4220, 24 h; method in brief: as §4
Staphylococcus aureus [21] = experiment: Bactericidal activity against methicillin-resistant Staphylococcus aureus CCARM 3506 after 24 hrs by agar plate method; format: functional; details: CCARM 3506, 24 h; method in brief: as §3

O=C1NC(=S)S/C1=C\c1ccc(/C=N/n2c(-c3ccc(Cl)cc3)n[nH]c2=S)cc1
> 64 µg/mL: MIC (Staphylococcus aureus [2]) | MIC (Staphylococcus aureus [3]) | MIC (Streptococcus mutans [4]) | MIC (Staphylococcus aureus [5]) | MIC (Candida albicans) | MIC (Staphylococcus aureus [6]) | MIC (Staphylococcus aureus [8]) | MIC (Staphylococcus aureus [10]) | MIC (Staphylococcus aureus [12])
> 128 µg/mL: MIC (Escherichia coli [1]) | MIC (Pseudomonas aeruginosa [7]) | MIC (Pseudomonas aeruginosa [9]) | MIC (Escherichia coli [11]) | MIC (Salmonella typhimurium)

O=C1NC(=S)S/C1=C\c1ccc(/C=N/n2c(-c3cccc(Cl)c3)n[nH]c2=S)cc1
> 64 µg/mL: MIC (Staphylococcus aureus [2]) | MIC (Staphylococcus aureus [3]) | MIC (Streptococcus mutans [4]) | MIC (Staphylococcus aureus [5]) | MIC (Candida albicans) | MIC (Staphylococcus aureus [6]) | MIC (Staphylococcus aureus [8]) | MIC (Staphylococcus aureus [10]) | MIC (Staphylococcus aureus [12])
> 128 µg/mL: MIC (Escherichia coli [1]) | MIC (Pseudomonas aeruginosa [7]) | MIC (Pseudomonas aeruginosa [9]) | MIC (Escherichia coli [11]) | MIC (Salmonella typhimurium)

Cc1cccc(-c2n[nH]c(=S)n2/N=C/c2ccc(/C=C3\SC(=S)N(CC(=O)O)C3=O)cc2)c1
32 µg/mL: MIC (Escherichia coli [11])
> 128 µg/mL: MIC (Escherichia coli [1]) | MIC (Pseudomonas aeruginosa [7]) | MIC (Pseudomonas aeruginosa [9]) | MIC (Salmonella typhimurium)
> 256 µg/mL: MBC (Staphylococcus aureus [13]) | MBC (Staphylococcus aureus [14]) | MBC (Staphylococcus aureus [15]) | MBC (Escherichia coli [16]) | MBC (Staphylococcus aureus [17])
64 µg/mL: MIC (Staphylococcus aureus [3]) | MIC (Staphylococcus aureus [5]) | MIC (Staphylococcus aureus [6]) | MIC (Staphylococcus aureus [12])
> 64 µg/mL: MIC (Staphylococcus aureus [2]) | MIC (Streptococcus mutans [4]) | MIC (Candida albicans) | MIC (Staphylococcus aureus [8]) | MIC (Staphylococcus aureus [10])

O=C1NC(=S)S/C1=C\c1ccc(/C=N/n2c(-c3ccc(F)cc3)n[nH]c2=S)cc1
> 64 µg/mL: MIC (Staphylococcus aureus [2]) | MIC (Staphylococcus aureus [3]) | MIC (Streptococcus mutans [4]) | MIC (Staphylococcus aureus [5]) | MIC (Candida albicans) | MIC (Staphylococcus aureus [6]) | MIC (Staphylococcus aureus [8]) | MIC (Staphylococcus aureus [10]) | MIC (Staphylococcus aureus [12])
> 128 µg/mL: MIC (Escherichia coli [1]) | MIC (Pseudomonas aeruginosa [7]) | MIC (Pseudomonas aeruginosa [9]) | MIC (Escherichia coli [11]) | MIC (Salmonella typhimurium)

Cc1ccc(-c2n[nH]c(=S)n2/N=C/c2ccc(/C=C3\SC(=S)N([C@@H](Cc4ccccc4)C(=O)O)C3=O)cc2)cc1
> 64 µg/mL: MIC (Candida albicans) | MIC (Staphylococcus aureus [8])
> 128 µg/mL: MIC (Escherichia coli [1]) | MIC (Pseudomonas aeruginosa [7]) | MIC (Pseudomonas aeruginosa [9]) | MBC (Staphylococcus aureus [15]) | MIC (Escherichia coli [11]) | MIC (Salmonella typhimurium)
64 µg/mL: MBC (Staphylococcus aureus [13]) | MIC (Staphylococcus aureus [3]) | MIC (Streptococcus mutans [4]) | MBC (Staphylococcus aureus [17])
<=4: Ratio (Staphylococcus aureus [18])
8 µg/mL: MIC (Staphylococcus aureus [2]) | MBC (Staphylococcus aureus [20]) | MIC (Staphylococcus aureus [6])
16 µg/mL: MIC (Staphylococcus aureus [5]) | MIC (Staphylococcus aureus [10]) | MIC (Staphylococcus aureus [12])
128 µg/mL: MBC (Staphylococcus aureus [14]) | MBC (Staphylococcus aureus [21])
> 256 µg/mL: MBC (Streptococcus mutans [19])

Cc1ccc(-c2n[nH]c(=S)n2/N=C/c2ccc(/C=C3\SC(=S)NC3=O)cc2)cc1
> 128 µg/mL: MIC (Escherichia coli [1]) | MIC (Pseudomonas aeruginosa [7]) | MIC (Pseudomonas aeruginosa [9]) | MIC (Escherichia coli [11]) | MIC (Salmonella typhimurium)
> 64 µg/mL: MIC (Staphylococcus aureus [2]) | MIC (Staphylococcus aureus [3]) | MIC (Streptococcus mutans [4]) | MIC (Staphylococcus aureus [5]) | MIC (Candida albicans) | MIC (Staphylococcus aureus [6]) | MIC (Staphylococcus aureus [8]) | MIC (Staphylococcus aureus [10]) | MIC (Staphylococcus aureus [12])

Cc1cccc(-c2n[nH]c(=S)n2/N=C/c2ccc(/C=C3\SC(=S)N([C@@H](Cc4ccccc4)C(=O)O)C3=O)cc2)c1
256 µg/mL: MBC (Streptococcus mutans [19])
> 64 µg/mL: MIC (Candida albicans) | MIC (Staphylococcus aureus [8])
32 µg/mL: MIC (Staphylococcus aureus [2]) | MBC (Staphylococcus aureus [20])
16 µg/mL: MIC (Staphylococcus aureus [5]) | MIC (Staphylococcus aureus [6]) | MIC (Staphylococcus aureus [10]) | MIC (Staphylococcus aureus [12])
> 128 µg/mL: MIC (Escherichia coli [1]) | MIC (Pseudomonas aeruginosa [7]) | MIC (Pseudomonas aeruginosa [9]) | MIC (Escherichia coli [11]) | MIC (Salmonella typhimurium)
<=4: Ratio (Staphylococcus aureus [18])
128 µg/mL: MBC (Staphylococcus aureus [13]) | MBC (Staphylococcus aureus [15]) | MBC (Staphylococcus aureus [17])
64 µg/mL: MIC (Staphylococcus aureus [3]) | MIC (Streptococcus mutans [4]) | MBC (Staphylococcus aureus [14]) | MBC (Staphylococcus aureus [21])
